Source: ChEMBL document CHEMBL1255307, “Role of the AheABC efflux pump in Aeromonas hydrophila intrinsic multidrug resistance” (2008)
In brackets after ≈: the same amount, converted by molar mass. Where a SMILES comes first, the peptide text is derived from it. Bridges are numbered along the chain shown (N, C = ends). [ ]: non-standard residue; d: D form. The star is where a group is joined. NMePhe(4-NMe2) = CN[C@@H](Cc1ccc(N(C)C)cc1)C(=O)O; Pip(4-oxo) = O=C1CCN[C@H](C(=O)O)C1; Picolinoyl(3-OH) = O=C(c1ncccc1O)*; Phg = N[C@H](C(=O)O)c1ccccc1; dAbu = CC[C@@H](N)C(=O)O

How the values were obtained:
Type in all cases: functional
[1] = (§1) Antimicrobial activity against Aeromonas hydrophila subsp. hydrophila ATCC 7966 harboring plasmid pEX19Gm by agar dilution method in presence of 64 mg/L efflux pump inhibitor phenylalanine-arginine-beta-naphthylamide
[2] = (§2) Antimicrobial activity against Aeromonas hydrophila subsp. hydrophila ATCC 7966 harboring plasmid pEX19Gm by agar dilution method
In short: (§3)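 Agar dilution MICs on MH medium, final inoculum about 10^4 CFU per spot. Tested in A. hydrophila ATCC 7966T and E. coli TG1 strains (wild type, ΔaheB::kan or ΔacrAB), each carrying empty pEX19Gm or a pump-encoding plasmid (pEXAheABC, pUCAcrAB). Run at least in triplicate, mode value reported.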

[3] = system: Escherichia coli; assay: Antimicrobial activity against Escherichia coli TG1 harboring plasmid pEX19Gm by agar dilution method; in short: as §3
[4] = system: Escherichia coli; assay: Antimicrobial activity against acrAB-deficient Escherichia coli TG1 harboring AheABC efflux pump by agar dilution method; in short: as §3
[5] = system: Escherichia coli; assay: Antimicrobial activity against acrAB-deficient Escherichia coli TG1 harboring plasmid pEX19Gm by agar dilution method; in short: as §3
[6] = (§4) Antimicrobial activity against aheB deficient kanamycin-resistant Aeromonas hydrophila subsp. hydrophila ATCC 7966 harboring AheABC efflux pump by agar dilution method; in short: as §3
[7] = (§5) Antimicrobial activity against aheB deficient kanamycin-resistant Aeromonas hydrophila subsp. hydrophila ATCC 7966 harboring plasmid pEX19Gm by agar dilution method; in short: as §3
[8] = (§6) Antimicrobial activity against aheB deficient kanamycin-resistant Aeromonas hydrophila subsp. hydrophila ATCC 7966 harboring plasmid pEX19Gm by agar dilution method in presence of 64 mg/L efflux pump inhibitor phenylalanine-arginine-beta-naphthylamide
[9] = (§7) Antimicrobial activity against aheB-deficient kanamycin-resistant Aeromonas hydrophila subsp. hydrophila ATCC 7966 harboring AheABC efflux pump by agar dilution method in presence of 64 mg/L efflux pump inhibitor phenylalanine-arginine-beta-naphthylamide
[10] = system: Escherichia coli; assay: Antimicrobial activity against acrAB-deficient Escherichia coli TG1 harboring AcrAB efflux pump by agar dilution method; in short: as §3
[11] = system: Aeromonas hydrophila subsp. hydrophila ATCC 7966; assay: as §1
[12] = system: Aeromonas hydrophila subsp. hydrophila ATCC 7966; assay: as §2; in short: as §3
[13] = system: Aeromonas hydrophila subsp. hydrophila ATCC 7966; assay: as §4; in short: as §3
[14] = system: Aeromonas hydrophila subsp. hydrophila ATCC 7966; assay: as §5; in short: as §3
[15] = system: Aeromonas hydrophila subsp. hydrophila ATCC 7966; assay: as §6
[16] = system: Aeromonas hydrophila subsp. hydrophila ATCC 7966; assay: as §7

Compound | MIC [1] | MIC [2] | MIC [3] | MIC [4] | MIC [5] | MIC [6] | MIC [7] | MIC [8] | MIC [9] | MIC [10] | MIC [11] | MIC [12] | MIC [13] | MIC [14] | MIC [15] | MIC [16]
CN(C)c1ccc2cc3ccc(N(C)C)cc3nc2c1 [ACRIDINE ORANGE] | 256 µg/mL | 512 µg/mL (≈ 1930 µM) | > 1020 µg/mL | 256 µg/mL (≈ 965 µM) | 128 µg/mL (≈ 482 µM) | 1020 µg/mL (≈ 3860 µM) | 256 µg/mL (≈ 965 µM) | 128 µg/mL | 256 µg/mL | > 1020 µg/mL | – | – | – | – | – | –
CCN1CCN(C(=O)N[C@@H](C(=O)N[C@@H]2C(=O)N3C(C(=O)O)=C(CSc4nnnn4C)CS[C@H]23)c2ccc(O)cc2)C(=O)C1=O [CEFOPERAZONE] | 0.25 µg/mL | 0.25 µg/mL (≈ 0.387 µM) | 0.25 µg/mL (≈ 0.387 µM) | 0.06 µg/mL (≈ 0.0929 µM) | 0.03 µg/mL (≈ 0.0465 µM) | 2 µg/mL (≈ 3.1 µM) | 0.06 µg/mL (≈ 0.0929 µM) | 0.06 µg/mL | 2 µg/mL | 8 µg/mL (≈ 12.4 µM) | – | – | – | – | – | –
CO/N=C(\C(=O)N[C@@H]1C(=O)N2C(C(=O)O)=C(COC(N)=O)CS[C@H]12)c1ccco1 [CEFUROXIME] | 1 µg/mL | 1 µg/mL (≈ 2.36 µM) | 4 µg/mL (≈ 9.43 µM) | 2 µg/mL (≈ 4.71 µM) | 0.5 µg/mL (≈ 1.18 µM) | 4 µg/mL (≈ 9.43 µM) | 0.25 µg/mL (≈ 0.589 µM) | 0.25 µg/mL | 4 µg/mL | 8 µg/mL (≈ 18.9 µM) | – | – | – | – | – | –
CC[C@H]1OC(=O)[C@H](C)[C@@H](O[C@H]2C[C@@](C)(OC)[C@@H](O)[C@H](C)O2)[C@H](C)[C@@H](O[C@@H]2O[C@H](C)C[C@H](N(C)C)[C@H]2O)[C@](C)(O)C[C@@H](C)C(=O)[C@H](C)[C@@H](O)[C@]1(C)O [ERYTHROMYCIN] | 2 µg/mL | 16 µg/mL (≈ 21.8 µM) | 64 µg/mL (≈ 87.2 µM) | 32 µg/mL (≈ 43.6 µM) | 1 µg/mL (≈ 1.36 µM) | 64 µg/mL (≈ 87.2 µM) | 8 µg/mL (≈ 10.9 µM) | 1 µg/mL | 2 µg/mL | 128 µg/mL (≈ 174 µM) | – | – | – | – | – | –
CC(=O)O[C@H]1C[C@@]2(C)[C@@H](C[C@@H](O)[C@H]3[C@@]4(C)CC[C@@H](O)[C@@H](C)[C@@H]4CC[C@@]32C)/C1=C(\CCC=C(C)C)C(=O)O [FUSIDIC ACID] | 2 µg/mL | 128 µg/mL (≈ 248 µM) | 512 µg/mL (≈ 991 µM) | 128 µg/mL (≈ 248 µM) | 2 µg/mL (≈ 3.87 µM) | 256 µg/mL (≈ 495 µM) | 64 µg/mL (≈ 124 µM) | 1 µg/mL | 8 µg/mL | 512 µg/mL (≈ 991 µM) | – | – | – | – | – | –
CC[n+]1c(-c2ccccc2)c2cc(N)ccc2c2ccc(N)cc21.[Br-] [HOMIDIUM BROMIDE] | 128 µg/mL | 128 µg/mL | 512 µg/mL | 64 µg/mL | 2 µg/mL | 512 µg/mL | 64 µg/mL | 64 µg/mL | 512 µg/mL | 512 µg/mL | – | – | – | – | – | –
CCC[C@@H]1C[C@@H](C(=O)N[C@@H]([C@H]2O[C@H](SC)[C@H](O)[C@@H](O)[C@H]2O)[C@@H](C)O)N(C)C1 [LINCOMYCIN] | 128 µg/mL | 128 µg/mL (≈ 315 µM) | 1020 µg/mL (≈ 2520 µM) | 512 µg/mL (≈ 1260 µM) | 64 µg/mL (≈ 157 µM) | 256 µg/mL (≈ 630 µM) | 64 µg/mL (≈ 157 µM) | 64 µg/mL | 256 µg/mL | > 1020 µg/mL | – | – | – | – | – | –
CN(C)c1ccc(O)c2c1C[C@H]1C[C@H]3[C@H](N(C)C)C(O)=C(C(N)=O)C(=O)[C@@]3(O)C(O)=C1C2=O [MINOCYCLINE] | 0.5 µg/mL | 1 µg/mL (≈ 2.19 µM) | 1 µg/mL (≈ 2.19 µM) | 1 µg/mL (≈ 2.19 µM) | 0.12 µg/mL (≈ 0.262 µM) | 2 µg/mL (≈ 4.37 µM) | 0.4 µg/mL (≈ 0.874 µM) | 0.25 µg/mL | 1 µg/mL | 2 µg/mL (≈ 4.37 µM) | – | – | – | – | – | –
CC[C@H]1NC(=O)[C@@H](NC(=O)c2ncccc2O)[C@@H](C)OC(=O)[C@H](c2ccccc2)NC(=O)[C@@H]2CC(=O)CCN2C(=O)[C@H](Cc2ccc(N(C)C)cc2)N(C)C(=O)[C@@H]2CCCN2C1=O [PRISTINAMYCIN 1A] ({Picolinoyl(3-OH)}-T[dAbu]P[NMePhe(4-NMe2)][Pip(4-oxo)][Phg]; ester 1-C) | 2 µg/mL | 32 µg/mL (≈ 36.9 µM) | 64 µg/mL (≈ 73.8 µM) | 64 µg/mL (≈ 73.8 µM) | 4 µg/mL (≈ 4.61 µM) | 128 µg/mL (≈ 148 µM) | 8 µg/mL (≈ 9.23 µM) | 1 µg/mL | 4 µg/mL | 64 µg/mL (≈ 73.8 µM) | – | – | – | – | – | –
CO[C@H]1/C=C/O[C@@]2(C)Oc3c(C)c(O)c4c(O)c(c(/C=N/N5CCN(C)CC5)c(O)c4c3C2=O)NC(=O)/C(C)=C\C=C\[C@H](C)[C@H](O)[C@@H](C)[C@@H](O)[C@@H](C)[C@H](OC(C)=O)[C@@H]1C [RIFAMPIN] | 0.06 µg/mL | 2 µg/mL (≈ 2.43 µM) | 16 µg/mL (≈ 19.4 µM) | 8 µg/mL (≈ 9.72 µM) | 8 µg/mL (≈ 9.72 µM) | 4 µg/mL (≈ 4.86 µM) | 1 µg/mL (≈ 1.22 µM) | 0.03 µg/mL | 0.12 µg/mL | 16 µg/mL (≈ 19.4 µM) | – | – | – | – | – | –
COc1cc(Cc2cnc(N)nc2N)cc(OC)c1OC [TRIMETHOPRIM] | 8 µg/mL | 16 µg/mL (≈ 55.1 µM) | 0.2 µg/mL (≈ 0.689 µM) | 0.05 µg/mL (≈ 0.172 µM) | 0.05 µg/mL (≈ 0.172 µM) | 32 µg/mL (≈ 110 µM) | 8 µg/mL (≈ 27.6 µM) | 4 µg/mL | 16 µg/mL | 0.05 µg/mL (≈ 0.172 µM) | – | – | – | – | – | –
TRIBUTYLSTANNANYL | – | – | > 1020 µg/mL | 16 µg/mL | 4 µg/mL | – | – | – | – | > 1020 µg/mL | 2 µg/mL | 32 µg/mL | 256 µg/mL | 16 µg/mL | 2 µg/mL | 4 µg/mL
